# M1 ag parental: counter-screen for M1 agonists: effect in parental CHO-K1 cells; Fluo-8 calcium fluorescence; scaled to maximal ATP response, vehicle zero; activation, % at 3 µM; hit rate 0.48% among 360,000; in the data active means activation above about 15%;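 further: untransfected CHO-K1 host cells lacking M1 receptor as counterscreen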
# M1 PAM parental: nonselective calcium activators in parental CHO-K1 cells, primary screen, counter-screen for M1 PAM project, cell-based, Fluo-8 calcium fluorescence, full deck, 1536-well. ATP EC20; 0% at ATP EC20, 100% at ATP max. activation, % at 3 µM. hit rate 0.02% among 360,000. AID 602247, 2012;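 active means activation above the run cutoff, the mean activation of all test compounds plus 3 SD, cut at about 40% in these data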;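 further: peak over basal fluorescence ratio in a 140 s read after ATP addition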
# OX1R antag-1: OX1R (HCRTR1) antagonists, primary screen, fluorescence, CHO/OX1R cells, Fluo-8 calcium, orexin A; inhibition, % at 5 µM; hit rate 0.43% among 330,000; Orexin/Hypocretin receptor type 1 (Homo sapiens), O43613; Fluo-8 calcium fluorescence;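 active means inhibition above its plate's threshold, mean inhibition of all tested compounds on the plate plus 3 SD, cut at about 37% in these data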;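 further: 0% = orexin A challenge wells and 100% = SB-334867-A antagonist wells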
# Target sequence (O43613 whole entry, looked up): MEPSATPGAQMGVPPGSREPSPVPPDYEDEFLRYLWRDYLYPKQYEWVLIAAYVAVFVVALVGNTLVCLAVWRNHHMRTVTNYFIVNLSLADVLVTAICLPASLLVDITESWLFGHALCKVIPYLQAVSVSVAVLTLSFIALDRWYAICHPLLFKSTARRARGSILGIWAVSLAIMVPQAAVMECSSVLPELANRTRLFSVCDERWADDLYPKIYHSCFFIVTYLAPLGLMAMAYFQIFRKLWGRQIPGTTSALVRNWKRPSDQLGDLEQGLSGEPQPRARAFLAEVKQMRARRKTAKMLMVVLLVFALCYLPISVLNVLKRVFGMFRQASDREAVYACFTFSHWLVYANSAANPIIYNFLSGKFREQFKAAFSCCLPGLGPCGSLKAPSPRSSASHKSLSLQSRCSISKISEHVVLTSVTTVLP
# CHO-K1 Ca antag: counter-screen for M1 antagonists: effect in parental CHO-K1 cells; ATP-induced calcium, Fluo-8 fluorescence; hit rate 0.6% among 360,000; inhibition, % at 3 µM;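 active means inhibition above a per-plate cutoff, the plate's mean sample inhibition plus 3 SD, cut at about 24% in these data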;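 further: 0% = DMSO plus EC80 ATP and 100% = DMSO alone without ATP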
# OX1R antag-2: antagonists of human orexin 1 receptor (OX1R) | OX1R-expressing cells, FRET antagonist read-out | inhibition, % at 6.6 µM | hit rate 1.8% among 330,000; in the data active means inhibition mostly above about 38%, no sharp cut-off; inactive means mostly below about 40%;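 further: 0% = agonist challenge alone and 100% = reference antagonist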
# CHO parental Ca: ATP-evoked calcium signal inhibitors, parental CHO, primary screen, counter-screen for OX1R antagonist project, cell-based, fluorescence, Fluo-8 calcium dye. parental CHO-K1, ATP-induced calcium, Fluo-8 fluorescence. inhibition, % at 5.6 µM. hit rate 0.63% among 330,000. AID 463079, 2010;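 active means inhibition above that plate's mean sample inhibition plus 3 SD, cut at about 26% in these data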;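 further: 0% = ATP-challenged DMSO wells and 100% = DMSO wells without ATP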
#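 Assay system – parental CHO cells · Reagent – ATP stimulus · Detection – intracellular calcium via Fluo-8 no-wash fluorescent dye · Evaluation – percent inhibition of ATP-evoked calcium rise, normalized to controls · Controls – ATP wells versus no-ATP DMSO wells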
# * hit, by the source's call; · = not tested or not shown. An excerpt weighted towards active compounds, which were near 2.9% of everything screened.
SMILES,M1 ag parental,M1 PAM parental,OX1R antag-1,CHO-K1 Ca antag,OX1R antag-2,CHO parental Ca
Cn1nc(C(=O)NNC(=O)CCc2ccccc2Cl)c2ccccc2c1=O,0,-19,-26,9,18,-20
CC(C)Cc1ccc(C(=O)Nc2ccc(Cc3ccncc3)cc2)o1,7,18,·,-8,·,·
COCCN(Cc1ccccc1)C(=O)Cc1ccc(OC)c(S(=O)(=O)N2CCOCC2)c1,2,12,-28,-7,23,-16
FC(F)Sc1ccc(NC(=S)NC2CCCC2)cc1,12,6,11,-1,26,60*
Cn1c(=O)c2c(n(C)c1=O)=NC1(CCCCC1)ON=2,0,9,-15,-15,71*,2
CCCNC(=O)c1onc(CS(=O)(=O)c2cccc(OC)c2)c1C(=O)NCCC,0,4,-3,-19,10,-12
Cc1ccccc1OCCC(=O)Nc1cc(S(=O)(=O)N2CCCCC2)ccc1N1CCN(C)CC1,51*,-12,·,8,·,·
CCCCCCc1cc2cc(C(=O)NC)c(=N)oc2cc1O,1,-3,-16,8,53,-11
O=[N+]([O-])c1cccc(C2NCC(c3ccccc3Cl)c3c2[nH]c2ccccc32)c1 (stereo unspecified),2,15,53*,0,18,50*
CN(C)c1ccc(/C=N/N(CCO)C2=NS(=O)(=O)c3ccccc32)cc1,0,3,48*,-8,14,53*
COc1ccc(-c2nc3ccccc3c(C(=O)Nc3ccc(S(=O)(=O)Nc4cc(C)on4)cc3)c2C)cc1,-1,18,-8,-4,6,-5
COc1cc(/C=C2\SC(=S)N(NC(=O)c3ccccc3O)C2=O)ccc1O,13,2,21,3,25,35*
O=C(Cn1cnc2ccccc21)N1CCc2ccccc21,0,-16,2,28*,3,-9
COc1ccccc1NS(=O)(=O)c1ccc(C(=O)N2CCCCCCC2)cc1,4,8,13,-10,26*,-4
CSc1nc(Oc2cccc(C(F)(F)F)c2)cc(C(F)(F)F)n1,0,12,-6,-2,18,1
Cc1c(C(=O)NC(C)c2ccccn2)oc2c(Cl)cccc12 (stereo unspecified),0,-6,·,3,·,·
CCCOC(=O)c1ccc(NC(=O)c2cc(Cl)ccc2OC)cc1,0,19,9,-6,66*,-1
Cc1cc(N2CCC(C(=O)Nc3ccc(F)cc3)CC2)nc(-c2ccccc2)n1,2,7,-13,-1,22,-8
COc1ccc(/C=C2/SC(=O)N(NS(=O)(=O)c3ccccc3)C2=S)cc1OC,7,-4,-5,-25,43*,-17
CC(C)=CCC/C(C)=C/CNC(=O)C[C@H]1C[C@H](C(=O)N2CCCCC2)[C@@]2(C)c3[nH]c4ccc(Cl)cc4c3CCN2C1=O,1,17,-28,-13,0,-16
O=C(CSc1nnc2ccc(-c3cccnc3)nn12)Nc1ccc(F)cc1F,1,19,0,-11,25,-3
COc1cc(/C=C2\SC(=S)N(NS(=O)(=O)c3ccccc3)C2=O)cc(OC)c1OC,0,10,-28,-2,36,-28
CSC1=NSC2=NC(=O)/C(=C/c3coc4ccc(O)cc4c3=O)C(=N)N12,27*,-4,47*,35*,12,37*
CC(=O)Nc1sc(C)c(C)c1C(=O)OCC(=O)N(CC(C)C)c1c(N)n(Cc2ccccc2)c(=O)[nH]c1=O,1,8,-33,-10,17,-12
Cc1ccc(S(=O)(=O)N2[C@@H](c3ccc(F)cc3)C(C(=O)O)=CC[C@H]2c2ccc(C(C)C)cc2)cc1,-1,0,-4,1,14,7
SMILES,M1 ag parental,M1 PAM parental,OX1R antag-1,CHO-K1 Ca antag,OX1R antag-2,CHO parental Ca
Cn1c(=O)c(C(=O)NNC(=O)c2cccc(Cl)c2)c(O)c2ccccc21,0,-5,44*,7,19,47*
CNC(=O)c1ccsc1NC(=O)c1ccccc1,0,2,-8,-5,43*,-5
N#C/C(=C\c1c(F)cccc1Cl)c1nn(-c2ccccc2)c(-n2cccc2)c1C#N,1,16,-14,-4,36*,-19
O=C(COc1ccc(Cl)cc1Cl)NNC(=S)NC(=O)c1ccco1,0,12,-18,-9,8,-12
CCCCNc1nc2ccccc2nc1NS(=O)(=O)c1ccc(F)cc1,1,-6,-29,7,11,-10
COc1ccc2c(C#CCCO)c(-c3ccc(S(C)(=O)=O)cc3)sc2c1,5,-18,6,15,4,7
COc1ccc(N2CC(NC(=O)N3CCN(c4ccccc4)CC3)CC2=O)cc1 (stereo unspecified),16*,20,-5,-5,10,-9
NC(=O)c1ccsc1NC(=O)COC(=O)Cc1cccc2ccccc12,9,6,75*,29*,39,59*
O=C1c2ccccc2-c2onc3ccc(NCc4ccco4)c1c23,19*,-10,62*,45*,82*,37
O=C(OCc1ccc(O)cc1)c1c(-c2ccsc2)oc2ccc(N3CCOCC3)cc12,1,5,-14,0,26,-2
CCN(CC)CCCN=C1N[C@@H](c2cccc(F)c2)C(C(=O)OC)=C(C)N1Cc1ccccc1,-1,-19,6,11,4,-15
O=C(NCCCn1ccnc1)c1cc(-c2cccnc2)nc2ccc(Br)cc12,17*,4,-8,-2,3,-10
C=CCCC(=O)NC1CCCc2c1cnn2-c1ccccc1F (stereo unspecified),1,0,-21,-3,14,-9
Cn1cc(SCC(=O)NCc2ccc3c(c2)OCO3)c2ccccc21,1,28,-3,-12,41*,-5
C=CCOn1c(=O)c(-c2ccc(Cl)cc2)[n+]([O-])c2ccccc21,1,-3,·,-5,·,·
Cc1ccccc1C(=O)NNC(=S)NC(=O)c1cccs1,37*,-24,24,2,0,21
Cc1ccccc1N1CCN(C2CCCN(C(=O)CCc3c(C)noc3C)C2)CC1 (stereo unspecified),1,-18,-24,18,-3,-22
CC(=O)Nc1ccc(NC(=O)c2ccccc2Nc2ccccc2)cc1,2,19,-5,-4,14,-9
Cc1cc(C(=O)N/N=C/c2ccc([N+](=O)[O-])s2)n[nH]1,1,16,-11,-11,53*,-4
O=C(O)COc1ccc(/C=C/c2ccc3cccc([N+](=O)[O-])c3n2)cc1,0,-1,-17,-1,20,-6

# From PubChem
